According to article PMC7227796 (ACS chemical neuroscience, 2020):
Read-outs that look alike come from different tables or passages of the source. Marks after values point to notes of the source that are not given here.

What was measured:
native AMPA receptors = experiment: Radioligand binding at native AMPA receptors; details: rat synaptosomes, [3H]AMPA; for IC50: read-out: AMPA IC50, native iGluRs (synaptosomes)
Method in brief: (§1)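 Rat cortical synaptosomal membranes were labelled with 5 nM [3H]AMPA (AMPA), 5 nM [3H]KA (KA) or [3H]CGP39653 (NMDA). Test compound was run at 12–16 concentrations in triplicate, with three to six independent experiments. Cpm were fitted by nonlinear regression. Values are reported as pIC50 for AMPA and KA and as pKi for NMDA, each as mean with SEM.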

native KA receptors = experiment: Radioligand binding at native KA receptors; details: rat synaptosomes, [3H]KA
Method in brief: as §1

native NMDA receptors = experiment: Radioligand binding at native NMDA receptors; design: species or system rat; details: for NMDA pKi with SEM (in brackets) / Ki: rat synaptosomes, [3H]CGP-39653; for Ki: read-out: NMDA Ki, native iGluRs (synaptosomes)
Method in brief: as §1

GluK2 = GluK2 (Rattus norvegicus, UniProt P42260); experiment: Radioligand binding at recombinant homomeric GluK2; details: for GluK2 % specific binding (Table 5): mean ± SD, ligand concentration not given
Sequence of GluK2 (P42260 32-908): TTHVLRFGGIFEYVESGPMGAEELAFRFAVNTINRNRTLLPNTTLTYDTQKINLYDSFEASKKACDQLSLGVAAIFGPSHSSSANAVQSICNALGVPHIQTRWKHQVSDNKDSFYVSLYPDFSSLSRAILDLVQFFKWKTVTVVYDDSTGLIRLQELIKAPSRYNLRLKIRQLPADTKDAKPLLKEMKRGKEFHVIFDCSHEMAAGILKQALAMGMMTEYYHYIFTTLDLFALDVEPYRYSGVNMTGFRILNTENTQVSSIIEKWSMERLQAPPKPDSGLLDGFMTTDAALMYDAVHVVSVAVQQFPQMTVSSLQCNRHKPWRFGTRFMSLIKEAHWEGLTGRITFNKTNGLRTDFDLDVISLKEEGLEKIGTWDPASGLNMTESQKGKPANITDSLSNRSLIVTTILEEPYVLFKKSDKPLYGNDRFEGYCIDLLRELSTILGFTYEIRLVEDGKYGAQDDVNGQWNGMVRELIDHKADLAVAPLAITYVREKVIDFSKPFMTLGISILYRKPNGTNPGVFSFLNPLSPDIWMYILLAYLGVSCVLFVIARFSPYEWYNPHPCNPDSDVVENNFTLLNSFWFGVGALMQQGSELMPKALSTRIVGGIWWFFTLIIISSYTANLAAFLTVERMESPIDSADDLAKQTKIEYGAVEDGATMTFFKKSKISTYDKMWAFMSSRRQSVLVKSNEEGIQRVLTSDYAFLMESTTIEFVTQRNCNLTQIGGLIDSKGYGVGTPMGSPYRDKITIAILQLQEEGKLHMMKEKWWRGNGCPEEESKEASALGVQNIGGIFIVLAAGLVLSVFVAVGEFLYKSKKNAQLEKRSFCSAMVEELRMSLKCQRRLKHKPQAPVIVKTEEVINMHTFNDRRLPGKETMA
Method in brief: (§2)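 Membranes from sf9 cells expressing rat homomeric GluK1, GluK2 or GluK3 were incubated in 50 mM Tris-HCl, pH 7.1, for 2 h at 4 °C. Radioligand was [3H]-(S)-NF608 for GluK1 and [3H]kainic acid for GluK2 and GluK3. Samples were filtered on GF/B, washed twice with ice-cold buffer, dried for 1 h at 70 °C and counted by scintillation. Ki came from 12–16-point triplicate curves. Single-point % specific binding is mean ± SD of three experiments, at 10 μM test compound where stated.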

GluK3 = GluK3 (Rattus norvegicus, UniProt P42264); experiment: Radioligand binding at recombinant homomeric GluK3; details: for GluK3 % specific binding (Table 5): mean ± SD, ligand concentration not given
Sequence of GluK3 (P42264 32-919): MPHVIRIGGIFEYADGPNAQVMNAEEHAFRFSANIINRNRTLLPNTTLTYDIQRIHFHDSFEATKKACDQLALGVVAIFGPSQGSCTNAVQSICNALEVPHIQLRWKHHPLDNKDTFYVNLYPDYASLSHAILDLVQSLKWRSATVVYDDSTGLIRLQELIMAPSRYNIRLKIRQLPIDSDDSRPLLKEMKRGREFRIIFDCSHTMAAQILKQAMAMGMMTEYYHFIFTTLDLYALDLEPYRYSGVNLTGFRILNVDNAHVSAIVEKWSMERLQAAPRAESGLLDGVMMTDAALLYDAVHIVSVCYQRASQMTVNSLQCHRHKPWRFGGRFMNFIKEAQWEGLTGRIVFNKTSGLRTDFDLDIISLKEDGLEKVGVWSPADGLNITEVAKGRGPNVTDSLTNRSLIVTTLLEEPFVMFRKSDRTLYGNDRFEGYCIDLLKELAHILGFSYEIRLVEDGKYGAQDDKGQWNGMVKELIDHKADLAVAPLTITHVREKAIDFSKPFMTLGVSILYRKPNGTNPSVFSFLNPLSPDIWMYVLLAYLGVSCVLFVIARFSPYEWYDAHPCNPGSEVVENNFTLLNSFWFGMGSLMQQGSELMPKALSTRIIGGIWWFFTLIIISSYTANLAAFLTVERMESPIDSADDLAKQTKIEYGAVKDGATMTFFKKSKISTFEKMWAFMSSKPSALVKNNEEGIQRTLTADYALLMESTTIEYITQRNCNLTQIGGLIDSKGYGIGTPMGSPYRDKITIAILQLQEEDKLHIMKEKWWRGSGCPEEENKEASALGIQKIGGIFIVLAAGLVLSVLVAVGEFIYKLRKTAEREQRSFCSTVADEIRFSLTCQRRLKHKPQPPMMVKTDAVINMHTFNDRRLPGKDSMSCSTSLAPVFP
Method in brief: as §2

GluK1 = GluK1 (Rattus norvegicus, UniProt P22756); experiment: Radioligand binding at recombinant homomeric GluK1; details: for GluK1 % specific binding (Table 5): [3H]NF608, mean ± SD, ligand concentration not given
Sequence of GluK1 (P22756 31-920 isoform P22756-4 limits assumed): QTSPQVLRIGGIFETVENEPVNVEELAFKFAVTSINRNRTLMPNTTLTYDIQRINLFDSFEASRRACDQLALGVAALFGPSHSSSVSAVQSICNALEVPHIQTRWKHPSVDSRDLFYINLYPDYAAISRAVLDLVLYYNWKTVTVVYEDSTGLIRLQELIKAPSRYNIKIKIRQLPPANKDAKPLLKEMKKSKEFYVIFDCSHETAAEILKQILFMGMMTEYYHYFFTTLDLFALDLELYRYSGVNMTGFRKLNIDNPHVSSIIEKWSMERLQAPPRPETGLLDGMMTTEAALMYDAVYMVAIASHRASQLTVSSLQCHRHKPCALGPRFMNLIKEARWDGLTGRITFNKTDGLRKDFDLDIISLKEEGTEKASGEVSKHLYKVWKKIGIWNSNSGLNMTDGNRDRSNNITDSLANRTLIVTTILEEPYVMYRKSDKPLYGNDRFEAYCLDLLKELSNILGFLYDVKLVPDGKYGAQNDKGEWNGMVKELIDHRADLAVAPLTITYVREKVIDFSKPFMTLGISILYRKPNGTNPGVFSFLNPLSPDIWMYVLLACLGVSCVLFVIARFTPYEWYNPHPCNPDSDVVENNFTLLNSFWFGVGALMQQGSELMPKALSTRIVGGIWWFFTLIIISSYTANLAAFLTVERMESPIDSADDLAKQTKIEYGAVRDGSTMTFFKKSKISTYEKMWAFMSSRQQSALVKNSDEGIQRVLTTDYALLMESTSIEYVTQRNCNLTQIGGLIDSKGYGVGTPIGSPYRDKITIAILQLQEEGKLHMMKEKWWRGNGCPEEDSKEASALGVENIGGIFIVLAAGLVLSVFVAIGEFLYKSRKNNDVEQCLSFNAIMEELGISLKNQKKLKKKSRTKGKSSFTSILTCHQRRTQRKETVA
Method in brief: as §2

[1] = target: GluN1/GluN2A NMDA receptor (Rattus norvegicus, UniProt P35439+Q00959); experiment: Two-electrode voltage-clamp recordings, Xenopus oocytes expressing GluN1/GluN2A; type: cell-based
Method in brief: (§3)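 Xenopus oocytes were injected with rat GluN1-1a and GluN2A, 2B, 2C or 2D cRNA at a 1:2 ratio. Two-electrode voltage clamp was run 2–6 days later at room temperature and −40 mV. Bath was 90 NaCl, 1 KCl, 10 HEPES, 0.5 BaCl2, 0.01 EDTA (mM), pH 7.4. Currents were evoked by 1 μM glutamate plus 100 μM glycine, with test compound gravity-perfused. Hill fits gave IC50 per oocyte (5–6 oocytes). Ki was derived by Cheng-Prusoff using earlier glutamate EC50 values.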

[2] = target: GluN1/GluN2B NMDA receptor (Rattus norvegicus, UniProt P35439+Q00960); experiment: Two-electrode voltage-clamp recordings, Xenopus oocytes expressing GluN1/GluN2B; type: cell-based
Method in brief: as §3

[3] = target: GluN1/GluN2C NMDA receptor (Rattus norvegicus, UniProt P35439+Q00961); experiment: Two-electrode voltage-clamp recordings, Xenopus oocytes expressing GluN1/GluN2C; type: cell-based
Method in brief: as §3

[4] = target: GluN1/GluN2D NMDA receptor (Rattus norvegicus, UniProt P35439+Q62645); experiment: Two-electrode voltage-clamp recordings, Xenopus oocytes expressing GluN1/GluN2D; type: cell-based
Sequence of GluN1/GluN2D NMDA receptor (Q62645 28-1323, other chains not shown): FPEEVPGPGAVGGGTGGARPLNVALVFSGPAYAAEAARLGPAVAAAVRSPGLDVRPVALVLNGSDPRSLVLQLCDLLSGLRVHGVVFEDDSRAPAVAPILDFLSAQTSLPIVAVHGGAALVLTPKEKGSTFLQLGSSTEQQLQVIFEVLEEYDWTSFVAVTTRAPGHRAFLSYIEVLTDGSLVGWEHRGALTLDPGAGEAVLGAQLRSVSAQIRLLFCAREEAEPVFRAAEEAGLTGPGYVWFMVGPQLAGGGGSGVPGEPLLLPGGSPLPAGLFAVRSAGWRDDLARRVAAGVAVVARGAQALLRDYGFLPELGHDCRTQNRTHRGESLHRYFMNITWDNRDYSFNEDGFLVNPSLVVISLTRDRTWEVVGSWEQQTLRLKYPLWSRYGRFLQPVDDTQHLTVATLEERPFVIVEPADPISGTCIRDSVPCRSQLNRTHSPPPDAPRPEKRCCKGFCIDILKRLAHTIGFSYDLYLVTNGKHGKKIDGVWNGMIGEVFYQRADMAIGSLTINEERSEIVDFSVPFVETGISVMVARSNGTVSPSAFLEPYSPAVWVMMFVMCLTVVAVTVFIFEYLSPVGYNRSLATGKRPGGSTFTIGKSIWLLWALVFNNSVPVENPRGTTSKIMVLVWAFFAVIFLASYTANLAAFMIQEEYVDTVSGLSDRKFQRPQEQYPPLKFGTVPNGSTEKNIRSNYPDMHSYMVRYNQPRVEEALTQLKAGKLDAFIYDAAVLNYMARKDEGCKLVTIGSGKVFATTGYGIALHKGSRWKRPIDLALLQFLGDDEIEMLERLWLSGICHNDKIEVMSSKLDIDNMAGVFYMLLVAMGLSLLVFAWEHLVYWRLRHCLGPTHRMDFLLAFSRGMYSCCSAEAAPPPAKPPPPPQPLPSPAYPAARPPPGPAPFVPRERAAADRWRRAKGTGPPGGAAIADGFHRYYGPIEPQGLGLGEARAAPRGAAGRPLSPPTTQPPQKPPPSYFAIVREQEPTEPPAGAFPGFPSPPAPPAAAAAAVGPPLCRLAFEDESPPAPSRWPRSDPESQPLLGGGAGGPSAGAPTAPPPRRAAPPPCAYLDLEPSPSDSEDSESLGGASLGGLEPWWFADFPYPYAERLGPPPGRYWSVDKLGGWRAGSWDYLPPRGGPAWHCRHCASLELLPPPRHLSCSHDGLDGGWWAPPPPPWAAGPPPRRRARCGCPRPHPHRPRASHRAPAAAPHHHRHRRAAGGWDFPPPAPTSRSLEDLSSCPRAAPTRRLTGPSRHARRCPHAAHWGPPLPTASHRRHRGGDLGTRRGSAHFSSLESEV
Method in brief: as §3

[5] = read-out: GluK2 Ki, cloned homomeric iGluRs, [3H]KA, mean ± SEM
[6] = read-out: GluK3 Ki, cloned homomeric iGluRs, [3H]KA, mean ± SEM
[7] = 10 μM ligand concentration, [3H]KA, mean ± SD (Tables 2, 4)

Compound | AMPA pIC50 with SEM (in brackets) (native AMPA receptors) | IC50 (native AMPA receptors) | KA IC50, native iGluRs (synaptosomes) (native KA receptors) | KA pIC50 with SEM (in brackets) (native KA receptors) | NMDA pKi with SEM (in brackets) (native NMDA receptors) | Ki (native NMDA receptors) | Ki (GluK1) | Ki (GluK2) | Ki (GluK3) | further results
Cl.Cl.Nc1cc(C(=O)O)cc([C@H]2CCN[C@@H]2C(=O)O)c1 (racemic) [(±)-5j, (±)-2,3-trans-(3-Amino-5-carboxyphenyl)pyrrolidine-2-carboxylic acid dihydrochloride] | 4.29±0.07 | 52 µM | 86 µM | 4.07±0.04 | 4.87±0.05 | 14 µM | – | – | – | Ki (GluK2; [5]): > 100 µM; Ki (GluK3; [6]): 19.3 ± 0.9 µM
Cc1ccc(S(=O)(=O)Nc2cc(C(=O)O)cc([C@H]3CCN[C@@H]3C(=O)O)c2)cc1.Cl (racemic) [(±)-5k, (±)-2,3-trans-(3-Carboxy-5-((4-methylphenyl)sulfonamido)phenyl)pyrrolidine-2-carboxylic acid hydrochloride] | 4.65±0.09 | 23 µM | >100 µM | – | 4.82±0.03 | 15 µM | – | – | – | Ki (GluK2; [5]): 19 µM; Ki (GluK3; [6]): 10.9 ± 0.5 µM
Cl.O=C(O)c1cc(NS(=O)(=O)c2ccccn2)cc([C@H]2CCN[C@@H]2C(=O)O)c1 (racemic) [(±)-5l, (±)-2,3-trans-3-(3-Carboxy-5-(pyridine-2-sulfonamido)phenyl)pyrrolidine-2-carboxylic acid hydrochloride] | 4.57±0.04 | 27 µM | >100 µM | – | 4.46±0.08 | 36 µM | – | – | – | Ki (GluK2; [5]): ~100 µM; Ki (GluK3; [6]): 14 ± 0.9 µM
Cl.O=C(O)c1cc(NC(=O)c2ccccc2)cc([C@H]2CCN[C@@H]2C(=O)O)c1 (racemic) [(±)-5m, (±)-2,3-trans-3-(3-Benzamido-5-carboxyphenyl)pyrrolidine-2-carboxylic acid hydrochloride] | 4.63±0.04 | 24 µM | 16 µM | 4.81±0.03 | 5.16±0.04 | 6.9 µM | – | – | – | Ki (GluK2; [5]): ~100 µM; Ki (GluK3; [6]): 3.95 ± 0.2 µM
Cl.O=C(O)c1cc(Br)cc([C@H]2CCN[C@@H]2C(=O)O)c1 [5b, (2S,3R)-3-(3-Bromo-5-carboxyphenyl)pyrrolidine-2-carboxylic acid hydrochloride] | 4.60 ± 0.04 | 26 µM | 10 µM | 4.99 ± 0.04 | 5.63 ±0.05 | 2.4 µM | 5.88 ± 0.6 µM | > 100 µM | 2.42 ± 0.11 µM | –
Cl.O=C(O)c1cc(-c2cnn[nH]2)cc([C@H]2CCN[C@@H]2C(=O)O)c1 [5d, (2S,3R)-3-(3-Carboxy-5-(1H-1,2,3-triazol-5-yl)phenyl)pyrrolidine-2-carboxylic acid hydrochloride] | 4.69 ±0.04 | 21 µM | 20 µM | 4.71±0.06 | 6.08±0.05 | 0.83 µM | > 50 µM | > 100 µM | 10 to 50 µM | increase in affinity for native NMDA receptors (native NMDA receptors; compared to 4a): 7 fold; selectivity/preference for NMDA receptors over AMPA and KA receptors (native NMDA receptors; native receptors): 24 fold; IC50 [1]: 1.36 ± 0.06 µM; IC50 [2]: 3.51 ± 0.18 µM; IC50 [3]: 7.28 ± 0.17 µM; IC50 [4]: 18.5 ± 1.54 µM
Cl.O=C(O)c1cc([C@H]2CCN[C@@H]2C(=O)O)cc(Br)c1Cl [6a, (2S,3R)-3-(3-Bromo-5-carboxy-4-chlorophenyl)pyrrolidine-2-carboxylic acid hydrochloride] | – | > 100 µM | >100 µM | – | – | 1 to 10 µM | ≥ 100 µM | ≥ 100 µM | ≥ 100 µM | –
Cl.O=C(O)c1cc([C@H]2CCN[C@@H]2C(=O)O)cc(C(=O)O)c1Cl [6b, 5-((2S,3R)-2-Carboxypyrrolidin-3-yl)-2-chloroisophthalic acid hydrochloride] | – | > 100 µM | >100 µM | – | 6.82 ± 0.08 | 0.16 µM | ≥ 100 µM | ≥ 100 µM | > 50 µM | IC50 [1]: 0.2 ± 0.02 µM; Ki [1]: 0.2 µM; IC50 [2]: 0.75 ± 0.04 µM; IC50 [3]: 1.33 ± 0.03 µM; IC50 [4]: 5.15 ± 0.23 µM
CNCC[C@@H]1CN[C@H](C(=O)O)[C@H]1c1cccc(C(=O)O)c1 [9b, (2S,3R,4S)-3-(3-Carboxyphenyl)-4-(2-(methylamino)ethyl)pyrrolidine-2-carboxylic acid] | 4.16 ± 0.02 | 69 µM | >100 µM | – | – | > 100 µM | ~10 µM | > 100 µM | > 100 µM | GluK1 % specific binding (Table 5) (GluK1): 50 ± 6%; GluK2 % specific binding (Table 5) (GluK2; [3H]KA): 99 ± 6%; GluK3 % specific binding (Table 5) (GluK3; [3H]KA): 83 ± 6%
O=C(O)c1cccc([C@H]2[C@H](CCNCc3ccccc3)CN[C@@H]2C(=O)O)c1 [9c, (2S,3R,4S)-4-(2-(Benzylamino)ethyl)-3-(3-carboxyphenyl)pyrrolidine-2-carboxylic acid] | 4.83 ± 0.05 | 15 µM | – | – | – | > 100 µM | 2.98 ± 0.96 µM | > 100 µM | 2.46 ± 0.54 µM | GluK2 % specific binding (Table 5) (GluK2; [3H]KA): 86 ± 6%
O=C(O)c1cccc([C@H]2[C@H](CCO)CN[C@@H]2C(=O)O)c1 [9d, (2S,3R,4S)-3-(3-Carboxyphenyl)-4-(2-hydroxyethyl)pyrrolidine-2-carboxylic acid] | 4.47 ± 0.007 | 35 µM | 13 µM | 4.89 ± 0.3 | 4.22 ± 0.03 | 61 µM | > 10 µM | > 100 µM | > 10 µM | GluK1 % specific binding (Table 5) (GluK1): 60 ± 6%; GluK2 % specific binding (Table 5) (GluK2; [3H]KA): 93 ± 7%; GluK3 % specific binding (Table 5) (GluK3; [3H]KA): 57 ± 2%
Cl.O=C(O)C[C@@H]1CN[C@H](C(=O)O)[C@H]1c1cccc(C(=O)O)c1 [9e, (2S,3R,4S)-4-(Carboxymethyl)-3-(3-carboxyphenyl)pyrrolidine-2-carboxylic acid hydrochloride] | – | > 100 µM | >100 µM | – | – | > 100 µM | > 100 µM | > 100 µM | > 100 µM | GluK1 % specific binding (Table 5) (GluK1): 93 ± 3%; GluK2 % specific binding (Table 5) (GluK2; [3H]KA): 97 ± 7%; GluK3 % specific binding (Table 5) (GluK3; [3H]KA): 95 ± 3%
O=C(O)C(F)(F)F.O=C(O)c1ccc([C@H]2CCN[C@@H]2C(=O)O)cc1 [compound 7, (2S,3R)-3-(4-Carboxyphenyl)pyrrolidine-2-carboxylic acid trifluoro acetic acid] | – | > 100 µM | >100 µM | – | – | 8.5 µM | > 100 µM | > 100 µM | > 100 µM | IC50 [1]: 45 ± 1.5 µM; IC50 [2]: 165 ± 14.1 µM; IC50 [3]: 193 ± 6.1 µM; IC50 [4]: 159 ± 8.7 µM
(2S,3R)-3-(4-Amino-3-carboxyphenyl)pyrrolidine-2-carboxylic acid dihydrochloride [4g] | – | > 100 µM | >100 µM | – | – | > 100 µM | – | – | – | GluK1 % specific binding (GluK1; 10 μM ligand concentration, [3H]NF608, mean ± SD (Table 2)): (70 ± 16)^d %; GluK2 % specific binding (GluK2; [7]): (77 ± 5)^d %; GluK3 % specific binding (GluK3; [7]): (64 ± 4)^d %
